From ChEMBL document CHEMBL4513216, “Probing the Open Global Health Chemical Diversity Library for Multistage-Active Starting Points for Next-Generation Antimalarials” (ACS Infect Dis, 2020)

Assay: Toxicity liver stage against HepG2, at 10uM
Assay type: cell-based
Design: test concentration 10 uM, cell line HepG2-A16-CD81EGFP
Settings: human, HepG2-A16-CD81EGFP cells; read-out: INHIBITION
Procedure, shortened: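 Uninfected HepG2-A16-CD81EGFP cells, 3 × 10^3 per well, 1536-well, plated on prespotted compound at 10 μM final, parasite-free screening media added to match infected plates; puromycin 10 μM positive, DMSO 0.5% negative; run in parallel with 48 h PbLuc assay at 37 °C, 5% CO2; viability by CellTiter-Glo luminescence, normalized to controls.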

CC(C)COC1CCN(C(=O)c2ccc(C(F)(F)F)[nH]c2=O)CC1
cytotoxicity at 10 µM: 0.0436%

O=C1CC(NS(=O)(=O)N2CCOCC2)CN1CCc1ccccc1 (stereo not given)
cytotoxicity at 10 µM: 14.4%

CCC[C@@H]1CN(c2ncnc3sccc23)C[C@H]1C(=O)O
cytotoxicity at 10 µM: 1.96%

COc1ccc(C2CCCN2C(=O)NCCn2ccnc2)cc1 (stereo not given)
cytotoxicity at 10 µM: -9.13%

CCOCC1CN(Cc2cccs2)Cc2nn(C)cc21 (stereo not given)
cytotoxicity at 10 µM: -75.2%

CC(Cn1cncn1)Nc1ccc(-c2nccn2C)nn1 (stereo not given)
cytotoxicity at 10 µM: -3.73%

CC(=O)NCC(=O)N1Cc2nc(COCc3csc(C)n3)oc2C1
cytotoxicity at 10 µM: 0.503%

Fc1ccc(CN2CCCC2c2cncc(-n3ccnc3)n2)cc1 (stereo not given)
cytotoxicity at 10 µM: 5.82%

Cc1nc(CC(=O)N2CCN(C)CC2c2ccccc2)cs1 (stereo not given)
cytotoxicity at 10 µM: 3.49%

CN(Cc1ccc(C#N)cc1)c1ncc(C(N)=O)cc1Cl
cytotoxicity at 10 µM: 18.5%

CCn1cc(CN2CCCC2c2nc(-c3ccccc3)no2)cc1C#N (stereo not given)
cytotoxicity at 10 µM: 0.165%

Cn1cnnc1S(=O)(=O)Cc1cc(Cl)c2c(c1)OCO2
cytotoxicity at 10 µM: -36.6%

c1csc(CCN2CCCC2c2noc(C3CC3)n2)c1 (stereo not given)
cytotoxicity at 10 µM: 9.15%

OC(CNCc1nnc2ccccn12)c1ccc2c(c1)OCCCO2 (stereo not given)
cytotoxicity at 10 µM: 2.93%

COc1ncc(-c2cc(NCCN(C)C)nc3[nH]ccc23)c(OC)n1
cytotoxicity at 10 µM: -20.7%

COC(=O)[C@H]1CN(C(=O)NC(C)C)CCN1C(=O)C1CCCCC1
cytotoxicity at 10 µM: 1.35%

CCNc1cc2c(nn1)CCN(C(=O)C1CCc3ccccc31)C2 (stereo not given)
cytotoxicity at 10 µM: 0.169%

COc1ncccc1CNC(=O)c1cc(F)cc(Br)c1
cytotoxicity at 10 µM: -0.872%

COCC(=O)N1CCN(c2ncnc3cccc(F)c23)CC1
cytotoxicity at 10 µM: 6.37%

CCN(C(c1cccnc1)c1ccc2c(c1)CCO2)S(C)(=O)=O (stereo not given)
cytotoxicity at 10 µM: -8.28%

COc1ccc(N(C)C(=O)C2CN(C)CCO2)cc1F (stereo not given)
cytotoxicity at 10 µM: -41.8%

O=C(COCc1nc(-c2ccncc2)no1)N1CCCC1
cytotoxicity at 10 µM: -10.7%

CSc1ncc(C(=O)N2CCC(O)(CN3CCOCC3)C(C)(C)C2)cn1 (stereo not given)
cytotoxicity at 10 µM: -2.16%

CNC(=O)[C@H]1CCS(=O)(=O)[C@@H]2CN(Cc3ccc(OC)cc3)C[C@H]12
cytotoxicity at 10 µM: -10.3%

OCCN1CCCC(c2nccnc2Oc2ccc(F)cc2)C1 (stereo not given)
cytotoxicity at 10 µM: 25.6%

Cc1cc(C)n(C2CCCN(C(=O)CCc3nccs3)C2)n1 (stereo not given)
cytotoxicity at 10 µM: -28.1%

COCc1nc2cc3c(cc2c(=O)o1)OCCCO3
cytotoxicity at 10 µM: 1.19%

COc1cc(Cl)ccc1CNC(=O)N1CCC(n2cncn2)CC1
cytotoxicity at 10 µM: -0.861%

Cc1nnc([C@@H]2CC[C@@H]3[C@@H](CCN3S(=O)(=O)c3cccnc3)O2)o1
cytotoxicity at 10 µM: 0.462%

O=C(c1cccs1)N1CCC[C@]2(C[C@@H](OCc3ccncc3)CO2)C1
cytotoxicity at 10 µM: 7.92%

O=C([C@H]1C[C@@H]2CCN(c3cccc(F)c3)C[C@H]2O1)N1CCCC1
cytotoxicity at 10 µM: 1.99%

COCC(=O)N1CCC2(CCN(Cc3ccccn3)CC2)CC1
cytotoxicity at 10 µM: -6.62%

CS(=O)(=O)NC1CCN(C(=O)COCc2ccccc2)CC1
cytotoxicity at 10 µM: -8.61%

Cc1ccc(CN2CCn3c(COc4cccnc4)cnc3C2C)o1 (stereo not given)
cytotoxicity at 10 µM: -111%

Cc1nn(C)c(C)c1-c1c(-c2ccccc2)ncn1[C@H](CO)C(=O)O
cytotoxicity at 10 µM: -2.34%

O=C1CCC(=O)N1Cc1ccc(C(=O)N2CCCC2c2cccs2)cc1 (stereo not given)
cytotoxicity at 10 µM: 2.8%

Cc1cc(C(C)NC(=O)CCN2C(=O)c3ccccc3C2=O)c(C)o1 (stereo not given)
cytotoxicity at 10 µM: -7.82%

Cc1cc(C)cc(C2(C(=O)NCC3CCN(CC(F)(F)F)C3)CC2)c1 (stereo not given)
cytotoxicity at 10 µM: -1.62%

O=C(O)[C@@H]1CN(C(=O)c2cc(C3CC3)n[nH]2)C[C@H]1c1cccc(F)c1
cytotoxicity at 10 µM: -9%

CCC(NC(=O)C1CCN(S(=O)(=O)N(C)C)CC1)c1ccc(C)c(C)c1 (stereo not given)
cytotoxicity at 10 µM: -1.02%

c1ccc(Cc2noc(CN3CCCC3Cn3cccn3)n2)cc1 (stereo not given)
cytotoxicity at 10 µM: -2.57%

CN1CCN(C(=O)CCCc2ccccc2)CC(O)(Cn2cccn2)C1 (stereo not given)
cytotoxicity at 10 µM: -1.93%

O=C(c1cccnc1-n1cncn1)N1CCN(CC2CC2)CC1
cytotoxicity at 10 µM: -10.9%

CCCN(Cc1cccnc1)C(=O)C1CCCN(C)C1 (stereo not given)
cytotoxicity at 10 µM: 9.77%

CCS(=O)(=O)NCCN(CCO)C1CCc2ccccc21 (stereo not given)
cytotoxicity at 10 µM: 14.4%

CN(C)C(=O)[C@H]1C[C@H]2CN(S(=O)(=O)c3ccccc3)C[C@@H]1O2
cytotoxicity at 10 µM: -83.1%

CCc1noc(CNc2ccc(F)cc2OCC2CC2)n1
cytotoxicity at 10 µM: -7.21%

Cc1nc(CN2C(=O)C[C@@H]3[C@@H]2CCN3S(=O)(=O)C2CC2)cs1
cytotoxicity at 10 µM: -124%

COc1cccc2cc(CNCc3ccc(N4CCCC4)nc3)oc12
cytotoxicity at 10 µM: -5.42%

CCCN(Cc1cccnc1)C(=O)C1CCN(Cc2ccco2)CC1
cytotoxicity at 10 µM: 0.376%

O=C(CCc1nccs1)N1CCN(c2ccccn2)CC1
cytotoxicity at 10 µM: -19.7%

O=C(c1ccc2c(c1)OCO2)N1CCN(c2cnccn2)CC1
cytotoxicity at 10 µM: -7.1%

CN1CC[C@@H]2[C@@H]1CCN2Cc1ccc2c(c1)OCO2
cytotoxicity at 10 µM: 3.11%

CN(Cc1cc(=O)c(O)co1)C1CCCN(c2ccccc2)C1 (stereo not given)
cytotoxicity at 10 µM: -3.17%

O=C(c1ccn(COc2ccc(F)cc2)n1)N1CCCC1
cytotoxicity at 10 µM: 6.25%
